In data set [1] the test system is tubulin. The experiment in a line: Inhibition of [3H]colchicine binding to tubulin. The conditions noted are these: 1.0 μM tubulin, 5.0 μM [3H]colchicine.
Data set [2] relates to SK-OV-3 (ovarian). The experiment in a line: SRB cytotoxicity assay, SK-OV-3. The format is cell-based, human. As to conditions: SK-OV-3, 48 h, read-out: GI50 (μM) SRB assay SK-OV-3. Put shortly:
(§1)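 Serial dilutions of the test compound were added to the cells for 48 h. Cells were then fixed with trichloroacetic acid, washed, dried and stained with sulforhodamine B. The dye was solubilised and read at 540 nm, normalised to 630 nm.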

The test system of data set [3] is NCI-H460 (lung). The experiment in a line: SRB cytotoxicity assay, NCI-H460. The conditions noted are these: NCI-H460, 48 h, read-out: GI50 (μM) SRB assay NCI-H460. The data set is classed as cell-based, human. The procedure, abridged: as §1
(In general: In SRB staining, fixed cells bind dye roughly in proportion to their protein.)

Data set [4] has as its system DU-145 (prostate). The experiment in a line: SRB cytotoxicity assay, DU-145. The conditions noted are these: DU-145, 48 h, read-out: GI50 (μM) SRB assay DU-145. The format is cell-based, human. The procedure, abridged:
as §1

Data set [5] relates to MDA-MB-231-luc orthotopic human tumor xenografts. The experiment in a line: In vivo dynamic bioluminescence imaging. The arrangement: species or system SCID mice. Put shortly: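 Female SCID mice carried orthotopic mammary fat pad tumors grown from […] MDA-MB-231-Luc cells (stable lentiviral firefly luciferase) in 30% Matrigel, used at about 5 mm diameter. Under 2% isoflurane in O2, mice received D-luciferin 120 mg/kg in saline SC at the fore-back neck, and BLI images were taken over 35 min. The test compound (20, 30 or 40 mg/kg), saline, or CA4P 120 mg/kg was given IP immediately after baseline. BLI was repeated with fresh luciferin at 4 and 24 h, and light intensity-time curves were analysed.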

The test system of data set [6] is breast tumor bearing SCID mice. The experiment in a line: Acute toxicity in breast tumor bearing SCID mice. The data set is classed as in vivo. As to conditions: IP administration of saline solutions, doses up to 40 mg/kg.
The subject of data set [7] is human cancer cell lines [SK-OV-3 (ovarian), NCI-H460 (lung), and DU-145 (prostate)]. The experiment in a line: SRB cytotoxicity assay, panel of three human cancer cell lines. The format is cell-based. The conditions noted are these: read-out: GI50 against two of the three cell lines. Put shortly:
as §1

The target of data set [8] is purified bovine brain tubulin (Bos taurus, UniProt P81947+Q6B856). As to conditions: read-out: Inhibition of tubulin polymerization IC50 (μM) ± SD; cited from earlier work.

“Also recorded” adds a separate entry of the source. Read-outs that look alike come from different tables or passages of the source.

Sequence of purified bovine brain tubulin (P81947 whole entry): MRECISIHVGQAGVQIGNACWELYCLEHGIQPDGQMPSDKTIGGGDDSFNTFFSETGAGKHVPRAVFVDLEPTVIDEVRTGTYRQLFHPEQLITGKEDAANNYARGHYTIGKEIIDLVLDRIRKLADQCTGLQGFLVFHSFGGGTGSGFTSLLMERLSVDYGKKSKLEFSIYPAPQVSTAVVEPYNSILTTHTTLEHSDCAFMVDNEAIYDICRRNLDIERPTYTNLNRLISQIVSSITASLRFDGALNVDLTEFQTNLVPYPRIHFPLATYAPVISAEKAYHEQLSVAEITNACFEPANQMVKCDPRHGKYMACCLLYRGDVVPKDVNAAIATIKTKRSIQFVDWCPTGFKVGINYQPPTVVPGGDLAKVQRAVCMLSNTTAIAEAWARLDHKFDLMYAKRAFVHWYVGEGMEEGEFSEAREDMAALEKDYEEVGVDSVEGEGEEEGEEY
Sequence of purified bovine brain tubulin (Q6B856 whole entry): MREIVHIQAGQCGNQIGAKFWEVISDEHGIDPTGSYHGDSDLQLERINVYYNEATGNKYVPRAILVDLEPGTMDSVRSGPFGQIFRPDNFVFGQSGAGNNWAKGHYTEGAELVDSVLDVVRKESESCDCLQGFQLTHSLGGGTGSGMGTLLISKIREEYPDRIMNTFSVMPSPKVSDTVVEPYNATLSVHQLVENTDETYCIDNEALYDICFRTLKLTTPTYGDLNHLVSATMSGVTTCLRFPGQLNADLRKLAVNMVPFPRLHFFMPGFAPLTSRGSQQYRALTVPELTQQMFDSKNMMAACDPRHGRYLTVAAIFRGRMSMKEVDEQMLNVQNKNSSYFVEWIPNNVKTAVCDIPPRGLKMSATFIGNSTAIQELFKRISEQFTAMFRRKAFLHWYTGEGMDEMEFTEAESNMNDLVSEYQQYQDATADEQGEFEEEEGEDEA

With `COc1cc(C2=CCCCc3c2ccc(OC)c3OC)cc(OC)c1OC` [Compound 35, 3,4-Dimethoxy-9-(3′,4′,5′-trimethoxyphenyl)-6,7-dihydro-5H-benzo[7]annulene], the figures for the “% Inhibition of colchicine binding ± SD” value in data set [1] (5 μM inhibitor) and in data set [1] (50 μM inhibitor) were 30 ± 4% and 56 ± 4%, respectively. Further, the GI50 (usually the concentration at which growth is held to half of that of the control) is 0.277 µM in data set [2] (Homo sapiens), 0.593 µM in data set [3] (Homo sapiens) and 0.708 µM in data set [4] (Homo sapiens).
As for `COc1ccc2c(c1)CCCC=C2c1ccc(OC)c(OC)c1OC` [Compound 62, 3-Methoxy-9-(2′,3′,4′-trimethoxyphenyl)-6,7-dihydro-5H-benzo[7]annulene], the “% Inhibition of colchicine binding ± SD” value in data set [1] (1 μM inhibitor) came out at 36 ± 5%; in data set [1] (5 μM inhibitor), 69 ± 3%. Moreover, the GI50 in data set [2] (Homo sapiens) is 0.0432 µM; in data set [3] (Homo sapiens) it was 0.12 µM; in data set [4] (Homo sapiens), 0.0562 µM.
Regarding `COc1cc(C2CCCCc3c2ccc(OC)c3OP(=O)([O-])[O-])cc(OC)c1OC.[Na+].[Na+]` (stereo not drawn) [Compound 73, 2-Methoxy-5-(3′,4′,5′-trimethoxyphenyl)-6,7,8,9-tetrahydro-5H-benzo[7]annulen-1-yl disodium phosphate], the GI50 in data set [2] (average of n ≥ 3) is 0.357 µM; in data set [3] (average of n ≥ 3), 0.145 µM; in data set [4] (average of n ≥ 3), 0.753 µM. In data set [5] (30 mg/kg, 4 h after administration), the “effect on light emission (dynamic BLI)” value is listed as “modest effect”. Further, the “reduction of the emitted BLI signal” value in data set [5] (40 mg/kg IP in saline, 4 h after administration) is listed as “about 50%”. Moreover, the BLI signal recovery entry in data set [5] (20, 30 or 40 mg/kg IP, within 24 h) is “generally returned to its original level; also recorded: substantial recovery”. Also, in data set [5] (20 or 30 mg/kg IP in saline, 4 h after administration), the “reduction of BLI signal” value is “modest reduction”. In data set [6], the “acute toxicity over 24 h” value is “no obvious acute toxicity”.
Turning to `COc1ccc2c(c1O)CCCC=C2c1cc(C(F)(F)F)cc(C(F)(F)F)c1` [Compound 65, 9-(3′,5′-Bis(trifluoromethyl)phenyl)-3-methoxy-6,7-dihydro-5H-benzo[7]annulen-4-ol], the “% Inhibition of colchicine binding ± SD” value in data set [1] (5 μM inhibitor) amounted to 8.5 ± 4%; in data set [1] (50 μM inhibitor), 37 ± 5%. Further, the figures for the GI50 in data set [2] (Homo sapiens), in data set [3] (Homo sapiens) and in data set [4] (Homo sapiens) were 4.81 µM, 4.39 µM and 4.92 µM, respectively.
With `COc1ccc2c(c1)CCCC=C2c1cc(OC)c(OC)c(OC)c1` [Compound 29, 3-Methoxy-9-(3′,4′,5′-trimethoxyphenyl)-6,7-dihydro-5H-benzo[7]annulene], the “% Inhibition of colchicine binding ± SD” value in data set [1] (1 μM inhibitor) came to 37 ± 5%; in data set [1] (5 μM inhibitor) it was 72 ± 0.8%. Also, the GI50 in data set [2] (Homo sapiens) was 0.0516 µM; in data set [3] (Homo sapiens) it was 0.0527 µM; in data set [4] (Homo sapiens), 0.0619 µM.
In the case of `COc1ccc2c(c1C)CCCC=C2c1cc(OC)c(OC)c(OC)c1` [Compound 30, 3-Methoxy-4-methyl-9-(3′,4′,5′-trimethoxyphenyl)-6,7-dihydro-5H-benzo[7]annulene], in data set [1] (5 μM inhibitor), the “% Inhibition of colchicine binding ± SD” value is on record as 65 ± 0.6 (5 μM) %. Further, the GI50 in data set [2] (Homo sapiens) turned out to be 0.33 µM; in data set [3] (Homo sapiens) it was 0.422 µM; in data set [4] (Homo sapiens), 0.644 µM.
Turning to `COc1cc(C2=CCCCc3cc(O)ccc32)cc(OC)c1OC` [Compound 68, 9-(3′,4′,5′-Trimethoxyphenyl)-6,7-dihydro-5H-benzo[7]annulen-3-ol], in data set [1] (5 μM inhibitor), the “% Inhibition of colchicine binding ± SD” value is reported as 27 ± 5 (5 μM) %. Moreover, the results for the GI50 in data set [2] (Homo sapiens), in data set [3] (Homo sapiens) and in data set [4] (Homo sapiens) were 0.527 µM, 0.647 µM and 1.02 µM, respectively.
For the molecule `CCc1c(OC)ccc2c1CCCC=C2c1cc(OC)c(OC)c(OC)c1` [Compound 31, 4-Ethyl-3-methoxy-9-(3′,4′,5′-trimethoxyphenyl)-6,7-dihydro-5H-benzo[7]annulene], the GI50 in data set [2] (Homo sapiens) is 0.568 µM; in data set [3] (Homo sapiens) it was 0.763 µM; in data set [4] (Homo sapiens) it was 1.51 µM; in data set [7], under 1000 nM.
Consider `COc1ccc(/C=C\c2cc(OC)c(OC)c(OC)c2)cc1O` [CA4, combretastatin A-4, reference compound], for which the “% Inhibition of colchicine binding ± SD” value in data set [1] (1 μM inhibitor) is 84 ± 3%. Also, the GI50 in data set [2] (Homo sapiens) was 0.00455 µM; in data set [3] (Homo sapiens), 0.00223 µM; in data set [4] (Homo sapiens), 0.00327 µM.
Regarding `COc1ccc2c(c1O)CCCC=C2c1ccccc1` [Compound 64, 3-Methoxy-9-phenyl-6,7-dihydro-5H-benzo[7]annulen-4-ol], the GI50 in data set [2] (Homo sapiens) was 0.557 µM; in data set [3] (Homo sapiens) it was 0.652 µM; in data set [4] (Homo sapiens), 4.4 µM; in data set [7] it was under 1000 nM.
`COc1ccc(/C=C\c2cc(OC)c(OC)c(OC)c2)cc1OP(=O)(O)O` [CA4P, combretastatin A-4P, reference compound]: the GI50 in data set [2] (average of n ≥ 3) turned out to be 0.00119 µM; in data set [3] (average of n ≥ 3), 0.00194 µM; in data set [4] (average of n ≥ 3), 0.00323 µM. Further, the “reduction of BLI signal / light emission” value in data set [5] (CA4P 120 mg/kg IP in saline, 4 h) is listed as “greater than 90%”. In data set [5] (CA4P 120 mg/kg IP in saline, after 24 h), the “reduction of BLI signal (remained depressed)” value is listed as over 75%. Further, in data set [8], the IC50 (as a rule, the point on the concentration scale where inhibition reaches its midpoint) is over 40 µM.

(Values after article PMC4828293 (Bioorganic & medicinal chemistry, 2015).)
